Measured values reported in ChEMBL document CHEMBL1141338, “Cytotoxic sesquiterpene lactones from Pseudoelephantopus spicatus” (J Nat Prod, 2007).
Converted amounts (≈) assume the structure as drawn.

Key:
A549 = experiment: Cytotoxicity against human A549 cells; assay type: functional, cell-based
How it was run: (§1)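 Panel lines are HepG2 hepatocellular carcinoma, MDA-MB-231 breast carcinoma and A-549 lung carcinoma (human); cytotoxicity evaluated alongside Hep3B and MCF-7 in the same screen.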

MDA-MB-231 = experiment: Cytotoxicity against human MDA-MB-231 cell; assay type: functional, cell-based; how it was run: as §1
HepG2 = experiment: Cytotoxicity against human HepG2 cells; assay type: functional, cell-based; how it was run: as §1
[1] = Cytotoxicity against human Hep3B cells; assay type: functional, cell-based, Hep 3B2
How it was run: (§2)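 Human Hep3B hepatocellular carcinoma and MCF-7 breast carcinoma lines; cytotoxicity reported as IC50 in µg/mL; doxorubicin included as positive control.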

MCF7 = experiment: Cytotoxicity against human MCF7 cells; assay type: functional, cell-based; how it was run: as §2

Row | Compound | IC50 (A549) | IC50 (MDA-MB-231) | IC50 (HepG2) | IC50 [1] | IC50 (MCF7)
1 | COCC1=C2/C(=C\[C@@]3(C)CC[C@](O)(O3)[C@@](C)(O)C[C@@H]2OC(C)=O)OC1=O | > 5 µg/mL | > 5 µg/mL | > 5 µg/mL |  | 
2 | CC(=O)OCC1=C2[C@@H](OC(C)=O)C[C@@]3(C)O[C@]2(C[C@](C)(O)CCC3=O)OC1=O [SPICATOLIDE A] | > 5 µg/mL | > 5 µg/mL | > 5 µg/mL |  | 
3 | COc1cccc2c1C(=O)c1c(O)c3c(c(O)c1C2=O)C[C@@](O)(C(=O)CO)C[C@@H]3O[C@H]1C[C@H](N)[C@H](O)[C@H](C)O1 [DOXORUBICIN] |  |  |  | 0.06 µg/mL (≈ 0.11 µM) | 
4 | COCC1=C2[C@@H](OC(C)=O)C[C@@]3(C)O[C@@]2(OC1=O)[C@H](O)[C@@]1(C)CC[C@]3(O)O1 [SPICATOLIDE G] | > 5 µg/mL | > 5 µg/mL | > 5 µg/mL | 6.1 µg/mL (≈ 15.9 µM) | 4.8 µg/mL (≈ 12.5 µM)
5 | COCC1=C2[C@@H](O)C[C@@]3(C)O[C@]2(C[C@](C)(O)CCC3=O)OC1=O [SPICATOLIDE F] | > 5 µg/mL | > 5 µg/mL | > 5 µg/mL | 3.2 µg/mL (≈ 9.81 µM) | 2.4 µg/mL (≈ 7.35 µM)
6 | COCC1=C2/C(=C\[C@@]3(C)CC[C@](O)(O3)[C@@](C)(O)C[C@@H]2O)OC1=O [SPICATOLIDES D] | > 5 µg/mL | > 5 µg/mL | > 5 µg/mL | 4.8 µg/mL (≈ 14.7 µM) | 5.1 µg/mL (≈ 15.6 µM)
7 | C=C1CC[C@@H]2[C@H](OC(=O)[C@H]2C)[C@H]2[C@H](C)OC(=O)C[C@@H]12 [SPICATOLIDE H] | > 5 µg/mL | > 5 µg/mL | > 5 µg/mL |  | 
8 | CC(=O)OCC1=C2/C(=C\[C@@]3(C)CC[C@](O)(O3)[C@@](C)(O)C[C@@H]2O)OC1=O [PITOCARPHIN D] | > 5 µg/mL | > 5 µg/mL | > 5 µg/mL |  | 
9 | COCC1=C2[C@@H](OC(C)=O)C[C@@](C)(OC(C)=O)[C@@]3(O)CC[C@@](C)(O)[C@H](OC(C)=O)[C@@]23OC1=O | > 5 µg/mL | > 5 µg/mL | > 5 µg/mL |  | 
10 | C/C=C(\C)C(=O)O[C@H]1C[C@](C)(O)[C@]2(O)CC[C@](C)(/C=C3/OC(=O)C(COC)=C31)O2 [SPICATOLIDE E] | > 5 µg/mL | > 5 µg/mL | > 5 µg/mL |  | 
